Rows were chosen to be rich in hits. Some 1.6% of all compounds tested hit in one or more screens of this group.
SR-BI DiI inh = inhibitors of mouse SR-BI mediated HDL lipid uptake; ldlA[mSR-BI] CHO cells, DiI-HDL uptake fluorescence, 3 h; inhibition, % at 12.5 µM; actives 0.96% (n = 320,000); AID 488896;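 active = mean replicate inhibition of at least 70% and a set share of replicates each scoring 70 or more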;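 note: 0% = median of neutral control wells and 100% = median of positive control wells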
NOD2 RIPK2 PPI = blocks binding of human NOD2 to RIPK2; O43353; CHO BLA complementation NOD2-RIPK2, CCF4 ratio; inhibition, % at 4.98 µM; actives 0.38% (n = 360,000); AID 624267; in the data active = inhibition above about 21%;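 note: 0% = vehicle only and 100% = reference blocker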
Target sequence (O43353 whole entry, looked up): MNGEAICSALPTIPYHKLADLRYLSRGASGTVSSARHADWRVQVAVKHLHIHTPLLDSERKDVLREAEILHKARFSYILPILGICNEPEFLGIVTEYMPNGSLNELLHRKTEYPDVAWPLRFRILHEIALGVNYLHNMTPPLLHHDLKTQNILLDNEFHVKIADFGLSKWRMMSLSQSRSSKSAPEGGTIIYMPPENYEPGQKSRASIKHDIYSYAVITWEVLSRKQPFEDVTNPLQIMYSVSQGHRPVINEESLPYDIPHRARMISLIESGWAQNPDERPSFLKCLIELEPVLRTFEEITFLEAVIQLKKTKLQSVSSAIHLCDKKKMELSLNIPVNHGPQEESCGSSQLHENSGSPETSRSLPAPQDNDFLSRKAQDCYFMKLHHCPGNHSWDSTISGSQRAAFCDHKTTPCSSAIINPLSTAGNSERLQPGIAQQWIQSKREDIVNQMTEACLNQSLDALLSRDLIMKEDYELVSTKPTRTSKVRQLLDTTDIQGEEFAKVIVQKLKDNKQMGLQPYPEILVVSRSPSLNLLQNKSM
TLR4-MyD88 BLA = inhibitors of human TLR4-MyD88 binding | actives 0.18% (n = 200,000) | inhibition, % at 8.4 µM | O00206+Q99836 | HeLa CL3-4 TLR4/MyD88 BLA complementation, FRET ratio; in the data active = inhibition above about 25%;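 note: 0% = vehicle and 100% = reference inhibitor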
TLR9-MyD88 inh = inhibitors of human TLR9-MyD88 binding. actives 0.21% (n = 340,000). CHO BLA complementation TLR9-MyD88, CCF4 FRET ratio. inhibition, % at 4.98 µM. Q9NR96+Q99836. AID 504734;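 active = inhibition above the mean over all tested compounds plus 3 SD, cut at about 21% in these data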;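 note: 0% = DMSO only wells and 100% = clavulanate BLA inhibitor control wells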
Lipid droplet = hepatic lipid droplet formation modulation; AID 1656; AML12 mouse hepatocytes, oleate lipid droplets, BODIPY imaging; actives 0.4% (n = 240,000); inhibition, % at 6.5 µM;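 active = lipid droplet intensity inhibited by at least 50%, with more than 500 cells counted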
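Material: mouse AML12 hepatocyte cell line, fixed after treatment; Timing: compound with oleate, overnight; Technique: high-content imaging of BODIPY-stained droplets and DAPI nuclei; Probe or stimulus: oleate, 100 µM final; Dosing: compound at 6.5 µM only.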
SR-BI DiI-HDL act = activators of SR-BI mediated HDL lipid uptake; CHO ldlA[mSR-BI] cells, DiI-HDL uptake fluorescence, 3 h; 100 = double the neutral-control signal; activation, % at 12.5 µM; actives 0.096% (n = 320,000);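 active = mean replicate activation of at least 60% and every replicate at or above 60%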;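 note: 0% = median plate neutral-control signal and 100% = twice that signal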
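Test system: SR-BI-overexpressing, LDLR-lacking CHO cells; Medium: Ham's F12 with 0.5% BSA, HEPES 25 mM, pH 7.4; Schedule: 3 h, 37 °C; Technique: bottom-read fluorescence, 550/595 nm.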
Active calls of the source: *; nt = not tested or not shown.

SMILES | SR-BI DiI inh | NOD2 RIPK2 PPI | TLR4-MyD88 BLA | TLR9-MyD88 inh | Lipid droplet | SR-BI DiI-HDL act
COc1cccc(NC(=O)c2cccs2)c1 | 6.6 | 8.2 | 4.5 | -3.4 | -16.4 | -6.6
O=C(NCC1CCCO1)c1ccc2c(c1)N(Cc1ccc(F)cc1)CCS2 (stereo unspecified) | 61.9 | 2.9 | nt | -2.9 | -5.7 | -61.9
CCOc1ccc(/C=N/NC(=O)Cc2ccccc2)cc1CN1CC2CC(C1)c1cccc(=O)n1C2 (stereo unspecified) | 10.3 | -1.2 | nt | -8.0 | nt | -10.3
COc1ccc(NC(=O)c2sc3nc(N4CCOCC4)c4c(c3c2N)CC(C)(C)OC4)cc1 | 22.7 | 3.5 | nt | -7.7 | -0.9 | -22.7
O=C1Nc2ccc(Br)cc2/C1=C/C(=O)c1ccc2c(c1)OCO2 | 75.0* | 14.6 | nt | 5.1 | 2.1 | -75.0
COc1cc(/C=N/n2c(-c3ccc4c(c3)NC(=O)CO4)csc2=Nc2cccc(C)c2)ccc1O | 82.7* | -5.7 | 8.4 | -5.5 | -4.1 | -82.7
CCC(=O)Nc1cccc(NC(=S)NC(=O)c2ccccc2)c1 | 6.6 | 7.1 | -1.6 | -6.7 | -30.3 | -6.6
CCN(CC)S(=O)(=O)c1cccc(C(=O)N/N=C/c2c(C)nn(-c3ccccc3)c2Cl)c1 | 72.7* | -6.4 | -13.5 | -0.1 | -3.3 | -72.7
CCOC(=O)CC1=C(C(=O)OCC)C(c2cccnc2)C(C#N)=C(N)O1 (stereo unspecified) | -6.9 | -4.9 | -1.1 | 2.5 | 1.3 | 6.9
COc1cc(C(=O)NCCC(C)C)c([N+](=O)[O-])cc1OC | 82.2* | -10.5 | 6.1 | -14.5 | nt | -82.2
C#CCOCCOCCOCCNc1nc(N2CCN(C(=O)CCCCCCCCCCNC(=O)[C@@H](CCSC)n3cc(CCO)nn3)CC2)nc(N2CCN(C(=O)CCCCCCCCCCNC(=O)[C@H](CCCN=C(N)N)n3cc(C[C@@H](C)CC)nn3)CC2)n1 | 9.0 | 41.3* | nt | -0.8 | nt | -9.0
COc1cc(OC)c(NC(=O)c2cncn2-c2ccc(F)cc2)cc1Cl | 71.7* | -0.9 | nt | -9.2 | -5.2 | -71.7
O=C(Nc1c(Cl)cc(Cl)cc1C(=O)NCc1cccnc1)c1ccc(Cl)cc1Cl | -22.0 | -1.0 | -1.6 | -0.7 | nt | 22.0
CN(Cc1cc(Cl)cc(Cl)c1)CC(C(=O)c1ccccc1)c1ccccc1 (stereo unspecified) | 6.0 | -3.1 | nt | 2.4 | nt | -6.0
COc1ccc(C(=O)N/C(=C\c2cccs2)C(=O)N2CCN(C)CC2)cc1OC | 13.5 | -4.5 | nt | -2.9 | 4.9 | -13.5
C/C(=N\Nc1ccc([N+](=O)[O-])cc1)c1ccc(C#N)cc1 | 77.6* | -17.8 | nt | -2.4 | 2.1 | -77.6
O=C(CN1C(=O)NC2(CCCC2)C1=O)Nc1nc2c(F)cc(F)cc2s1 | 14.7 | -2.5 | nt | -13.1 | nt | -14.7
COc1ccc(CNC(=O)CCCCCn2c(SCC#N)nc3cc4c(cc3c2=O)OCO4)cc1 | 7.7 | 3.7 | -8.1 | 1.6 | 56.3* | -7.7
COc1cc(C(=O)NCCC(C)C)ccc1OCc1ccc(Cl)cc1Cl | 82.2* | -4.2 | 2.2 | -0.7 | -18.7 | -82.2
COc1ccc(-n2nc(C(=O)NCC(=O)Nc3cccc(Cl)c3)c3ccccc3c2=O)cc1OC | nt | 1.6 | nt | -1.2 | 13.0 | nt
O=S(=O)(c1cccc(-c2csc(N/N=C/c3ccco3)n2)c1)N1CCOCC1 | 71.9* | -10.8 | nt | -12.9 | -21.4 | -72.0
Cc1ccc(C(=O)NCC(=O)N2CCN(c3cccc(Cl)c3)CC2)s1 | 38.1 | 4.8 | nt | 3.5 | nt | -38.1
COc1ccc(CCNc2cc(C)nc3c(-c4ccccc4OC)cnn23)cc1OC | 90.9* | -0.7 | nt | -12.3 | -19.1 | -90.9
N#C/C(=C\c1sc(N2CCOCC2)nc1-c1ccccc1)C(=O)Nc1cccc2ccccc12 | nt | nt | -3.4 | nt | 55.6* | nt
Nc1nonc1C(=O)N/N=C/c1cc(Br)ccc1O | 137.7* | nt | 20.4 | nt | -70.9 | -137.7
C=CCOc1ccc(/C=C(\C#N)C(=O)Nc2ccccn2)cc1 | -7.5 | 0.9 | nt | 4.5 | 8.0 | 7.6
COc1ccc2c(c1)C1NC(=S)NC(C)(O2)C1C(=O)Nc1ccc(Cl)cc1 (stereo unspecified) | 79.5* | -5.3 | 7.9 | -3.5 | -19.3 | -79.5
COc1cccc(C(=O)N/N=C/c2ccc(Oc3ccc([N+](=O)[O-])cn3)c(OC)c2)c1 | 30.1 | 6.2 | 10.6 | 2.9 | 15.6 | -30.1
O=C(Cc1ccc(Cl)cc1)c1c[nH]c(C(=O)NCCCN2CCOCC2)c1 | -2.9 | 4.3 | -7.9 | -9.0 | 1.2 | 2.9

From PubChem BioAssay
